Measured values reported in ChEMBL document CHEMBL1135663, “Probing opioid receptor interactions with azacycloalkane amino acids. Synthesis of a potent and selective ORL1 antagonist” (J Med Chem, 2002).
Where “and” joins values, the source holds several entries; their conditions need not be identical. Equal values may be shown once.

Tests used:
[1] = target: Delta-type opioid receptor (Homo sapiens, UniProt P41143); assay: Binding affinity for opioid receptor type, human Opioid receptor delta 1 expressed in membrane homogenates of COS-1 or CHO cells; assay type: cell-based
Nociceptin receptor [2] = target: T1, Nociceptin receptor (Homo sapiens, UniProt P41146); assay: Binding affinity for opioid receptor like type, human Opioid receptor like 1 expressed in membrane homogenates of COS-1 or CHO cells; assay type: cell-based
Mu-type opioid receptor [3] = target: T2, Mu-type opioid receptor (Homo sapiens, UniProt P35372); assay: Binding affinity for opioid receptor type, human Opioid receptor mu 1 expressed in membrane homogenates of COS-1 or CHO cells; assay type: cell-based
[4] = target: T3, Kappa-type opioid receptor (Homo sapiens, UniProt P41145); assay: Binding affinity for opioid receptor type, human Opioid receptor kappa 1 expressed in membrane homogenates of COS-1 or CHO cells; assay type: cell-based
Mu-type opioid receptor [5] = target: T2, Mu-type opioid receptor; assay: Stimulation of [35S]GTP-gamma-S, binding using COS-human Opioid receptor mu 1 membranes; assay type: functional
How it was run: (§1)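 Agonist-stimulated [35S]GTPγS binding to 5 μg membranes from COS cells transiently expressing human KOR or MOR. Incubation was 1 h at 30 °C with 0.2 nM [35S]GTPγS, GDP and increasing ligand concentrations, giving concentration–response data. Mean ± SEM of at least two separate experiments, each in triplicate.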

[6] = target: T3, Kappa-type opioid receptor; assay: Stimulation of [35S]GTP-gamma-S, binding using COS-human Opioid receptor kappa 1 membranes; assay type: functional; how it was run: as §1
Mu-type opioid receptor [7] = target: T2, Mu-type opioid receptor; assay: Maximal activation of [35S]GTP-gamma-S, binding using COS-human Opioid receptor mu 1 membranes; assay type: functional
How it was run: (§2)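 Membranes (5 μg) from COS cells transiently transfected with human KOR or MOR, incubated 1 h at 30 °C with 0.2 nM [35S]GTPγS, GDP and increasing ligand concentrations. Maximal activation is given as percentage of basal [35S]GTPγS binding. Mean ± SEM of at least two separate experiments, each in triplicate.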

[8] = target: T3, Kappa-type opioid receptor; assay: Maximal activation of [35S]GTP-gamma-S, binding using COS-human Opioid receptor kappa 1 membranes; assay type: functional; how it was run: as §2
Nociceptin receptor [9] = target: T1, Nociceptin receptor

Chain of Delta-type opioid receptor (P41143 whole entry): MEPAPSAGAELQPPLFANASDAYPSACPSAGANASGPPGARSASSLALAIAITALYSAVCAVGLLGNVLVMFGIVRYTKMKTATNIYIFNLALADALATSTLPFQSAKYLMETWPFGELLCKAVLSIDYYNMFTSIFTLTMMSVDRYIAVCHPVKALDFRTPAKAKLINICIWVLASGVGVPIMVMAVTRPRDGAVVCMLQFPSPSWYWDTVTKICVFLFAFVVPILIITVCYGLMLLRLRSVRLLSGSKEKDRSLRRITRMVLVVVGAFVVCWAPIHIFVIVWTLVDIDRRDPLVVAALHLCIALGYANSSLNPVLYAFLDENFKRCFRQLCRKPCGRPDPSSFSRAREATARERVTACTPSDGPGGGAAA
T3 sequence (P41145 whole entry): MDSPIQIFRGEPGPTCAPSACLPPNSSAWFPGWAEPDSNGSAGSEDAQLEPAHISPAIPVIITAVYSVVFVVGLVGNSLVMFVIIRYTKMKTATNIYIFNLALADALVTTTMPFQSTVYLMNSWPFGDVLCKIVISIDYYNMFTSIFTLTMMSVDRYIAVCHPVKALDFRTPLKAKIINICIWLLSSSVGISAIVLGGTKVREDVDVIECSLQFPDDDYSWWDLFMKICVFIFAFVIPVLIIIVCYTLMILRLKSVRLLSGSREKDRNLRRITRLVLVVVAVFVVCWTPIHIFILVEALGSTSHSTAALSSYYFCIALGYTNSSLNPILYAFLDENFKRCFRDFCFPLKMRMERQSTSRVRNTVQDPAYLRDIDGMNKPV
T2 sequence (P35372 whole entry): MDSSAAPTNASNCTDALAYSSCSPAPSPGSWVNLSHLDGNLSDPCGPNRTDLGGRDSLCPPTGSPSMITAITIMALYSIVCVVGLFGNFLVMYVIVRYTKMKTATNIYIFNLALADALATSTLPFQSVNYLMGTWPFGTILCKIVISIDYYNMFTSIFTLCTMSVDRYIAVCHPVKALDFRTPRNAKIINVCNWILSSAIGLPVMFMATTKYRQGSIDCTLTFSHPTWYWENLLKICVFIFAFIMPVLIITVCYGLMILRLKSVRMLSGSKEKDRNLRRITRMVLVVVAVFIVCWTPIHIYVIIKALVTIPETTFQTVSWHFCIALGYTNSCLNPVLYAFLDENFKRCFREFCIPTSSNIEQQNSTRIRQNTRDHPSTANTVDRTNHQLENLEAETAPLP
T1 sequence (P41146 whole entry): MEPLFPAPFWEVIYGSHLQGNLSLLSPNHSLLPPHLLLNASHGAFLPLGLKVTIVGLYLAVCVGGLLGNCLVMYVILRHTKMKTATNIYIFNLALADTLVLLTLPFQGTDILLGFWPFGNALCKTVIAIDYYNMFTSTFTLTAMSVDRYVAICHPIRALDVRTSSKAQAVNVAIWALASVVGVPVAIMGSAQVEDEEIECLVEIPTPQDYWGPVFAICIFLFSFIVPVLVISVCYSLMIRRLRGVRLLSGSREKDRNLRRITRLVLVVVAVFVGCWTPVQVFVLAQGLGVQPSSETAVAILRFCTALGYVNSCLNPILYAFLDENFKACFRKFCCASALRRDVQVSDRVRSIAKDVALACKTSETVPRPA

SMILES | Ki [1] [nM] | Ki (Nociceptin receptor [2]) [nM] | Ki (Mu-type opioid receptor [3]) [nM] | Ki [4] [nM] | EC50 (Mu-type opioid receptor [5]) [nM] | Ki ([1]; cos-1) [nM] | Ki (Nociceptin receptor [2]; cos-1) [nM] | Ki (Mu-type opioid receptor [3]; cos-1) [nM] | EC50 [6] [nM] | Ki ([4]; cos-1) [nM] | Activity (Mu-type opioid receptor [7]) [%] | Activity [8] | Ke (Nociceptin receptor [9]) [nM]
CC(=O)N[C@@H](CCCN=C(N)N)C(=O)N[C@H](CC1CCCCC1)C(=O)N[C@@H](Cc1ccccc1)C(=O)N1[C@H](C(=O)N[C@H](CCCN=C(N)N)C(=O)N[C@H](Cc2ccc(Cl)cc2)C(N)=O)CC[C@@H]1C(C)(C)C | 2340 | 1700 | 368 | 282 | – | – | – | – | – | – | – | – | –
CC(=O)N[C@@H](CCCNC(=N)N)C(=O)N[C@H](CC1CCCCC1)C(=O)N[C@H]1CC[C@H]2CC[C@@H](C(=O)N[C@H](CCCNC(=N)N)C(=O)N[C@H](Cc3ccc(Cl)cc3)C(N)=O)N2C1=O | – | – | – | – | 1400 | 5200 | 44 | 75 | > 1000 | 190 | – | – | –
CC(=O)N[C@@H](CCCN=C(N)N)C(=O)N[C@H](CC1CCCCC1)C(=O)N[C@H]1C[C@H]2CCC[C@@H](C(=O)N[C@H](CCCN=C(N)N)C(=O)N[C@H](Cc3ccc(Cl)cc3)C(N)=O)N2C1=O | – | – | – | – | – | 10900 | 2130 | 2700 | – | 1080 | – | – | –
CC(=O)N[C@@H](CCCN=C(N)N)C(=O)NC(CC1CCCCC1)C(=O)NC1CC[C@H]2CCC[C@@H](C(=O)N[C@H](CCCN=C(N)N)C(=O)NC(Cc3ccc(Cl)cc3)C(N)=O)N2C1=O (stereo in doubt) | 7050 | 35 | 496 | 441 | 2800 | – | – | – | > 1000 | – | 141 | 117% | –
CC(=O)N[C@@H](CCCN=C(N)N)C(=O)NC(CC1CCCCC1)C(=O)N[C@H]1CC[C@@H]2SC[C@H](C(=O)N[C@H](CCCN=C(N)N)C(=O)NC(Cc3ccc(Cl)cc3)C(N)=O)N2C1=O (stereo in doubt) | – | – | – | – | – | 222 | 34 | 53 | – | 78 | – | – | 40
CC(=O)N[C@@H](CCCN=C(N)N)C(=O)NC(CC1CCCCC1)C(=O)N[C@H]1CC[C@H]2SC[C@@H](C(=O)N[C@H](CCCN=C(N)N)C(=O)NC(Cc3ccc(Cl)cc3)C(N)=O)N2C1=O (stereo in doubt) | – | – | – | – | – | – | – | – | – | – | 207 | 122% and 120% | 400
